One data set addresses T1, Cytochrome P450 1A2 (Homo sapiens, UniProt P05177).
T1 sequence (P05177 whole entry): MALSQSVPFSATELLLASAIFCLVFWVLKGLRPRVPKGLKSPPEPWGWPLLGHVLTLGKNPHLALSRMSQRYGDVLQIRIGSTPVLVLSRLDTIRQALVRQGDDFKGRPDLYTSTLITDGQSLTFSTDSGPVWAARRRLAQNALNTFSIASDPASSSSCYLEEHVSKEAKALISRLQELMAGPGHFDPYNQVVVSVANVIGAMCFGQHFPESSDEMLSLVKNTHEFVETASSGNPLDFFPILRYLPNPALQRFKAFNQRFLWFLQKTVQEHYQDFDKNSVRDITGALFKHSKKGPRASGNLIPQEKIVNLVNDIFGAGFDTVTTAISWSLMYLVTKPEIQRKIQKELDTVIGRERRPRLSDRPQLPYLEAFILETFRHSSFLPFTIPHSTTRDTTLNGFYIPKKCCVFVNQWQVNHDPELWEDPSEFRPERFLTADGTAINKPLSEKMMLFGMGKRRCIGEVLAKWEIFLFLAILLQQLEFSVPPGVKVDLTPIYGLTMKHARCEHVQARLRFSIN
Nature of the data set: Inhibition of CYP1A2. Format: ADME.

Data set [1] in a line: Volume of distribution at steady state in dog at 1 mg/kg, iv. As to conditions: in vivo, read-out: Vdss. Format: ADME, organism-based, Canis lupus familiaris. Also on record: dose 1 mg/kg, route intravenous.
In data set [2] the test system is Blood. Nature of the data set: Drug level in bleomycin-induced mouse blood at 3 mg/mL, sc. Format: ADME, tissue-based.
Data set [3] can be described thus: Volume of distribution at steady state in rat at 0.5 mg/kg, iv. The class given is ADME, organism-based. Also on record: dose 0.5 mg/kg, route intravenous. As to conditions: in vivo, read-out: Vdss.
Data set [4] is described as follows: Clearance in rat at 0.5 mg/kg, iv. Details: dose 0.5 mg/kg, route intravenous. As to conditions: in vivo. Format: ADME, organism-based.
The target in data set [5] is T2, C-X-C chemokine receptor type 3 (Homo sapiens, UniProt P49682).
T2 sequence (P49682 whole entry): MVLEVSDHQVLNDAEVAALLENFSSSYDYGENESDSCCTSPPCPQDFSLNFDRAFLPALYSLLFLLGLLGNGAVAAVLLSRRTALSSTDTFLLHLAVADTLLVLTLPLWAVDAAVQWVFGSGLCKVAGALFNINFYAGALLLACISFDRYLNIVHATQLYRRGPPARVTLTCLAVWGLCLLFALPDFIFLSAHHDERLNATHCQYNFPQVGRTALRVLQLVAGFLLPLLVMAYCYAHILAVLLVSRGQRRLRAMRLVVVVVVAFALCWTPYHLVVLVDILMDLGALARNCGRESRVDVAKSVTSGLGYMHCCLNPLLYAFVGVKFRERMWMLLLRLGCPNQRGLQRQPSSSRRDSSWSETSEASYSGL
Briefly: Displacement of [125I]-1P10 from human CXCR3 expressed in PBMC after 2 hrs in RPMI buffer by scintillation counting. (Displacement assays read how much labelled ligand stays bound in the presence of the test substance.)

In another data set the target is Cytochrome P450 2C9 (Homo sapiens, UniProt P11712). Briefly: Inhibition of CYP2C9. The class given is ADME.
Chain of Cytochrome P450 2C9 (P11712 whole entry): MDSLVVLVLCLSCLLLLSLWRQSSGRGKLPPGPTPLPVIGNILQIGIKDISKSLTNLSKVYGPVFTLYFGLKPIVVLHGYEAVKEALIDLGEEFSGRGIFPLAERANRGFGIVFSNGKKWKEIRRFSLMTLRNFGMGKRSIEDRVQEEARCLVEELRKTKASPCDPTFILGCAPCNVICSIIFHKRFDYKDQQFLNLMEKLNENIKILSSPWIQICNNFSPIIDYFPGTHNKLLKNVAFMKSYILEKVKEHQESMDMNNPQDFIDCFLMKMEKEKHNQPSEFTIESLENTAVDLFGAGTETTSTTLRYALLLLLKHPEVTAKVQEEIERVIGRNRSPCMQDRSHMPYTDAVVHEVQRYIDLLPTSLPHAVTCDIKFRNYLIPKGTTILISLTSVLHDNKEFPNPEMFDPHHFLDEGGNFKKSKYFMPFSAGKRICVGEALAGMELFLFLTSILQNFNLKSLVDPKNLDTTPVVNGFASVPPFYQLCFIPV
For data set [6], the system named is Blood. Briefly: Drug level in bleomycin-induced mouse blood at 0.3 mg/mL, sc. The class given is ADME, tissue-based.
In the next data set the target is T3, CXC chemokine receptor 3 (Macaca mulatta, UniProt B8PY99).
T3 sequence (B8PY99 whole entry): T2 sequence (P49682 whole entry) with T83A, V259A
Briefly: Displacement of [125I]-IP10 from rhesus monkey CXCR3 expressed in human PBMC after 2 hrs in RPMI buffer by scintillation counting. A digest of the protocol:
(§1)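 PBMC bearing CXCR3 were co-incubated with antagonist and recombinant human [125I]-IP10 for 2 h at room temperature in RPMI-1640 (no phenol red) with 0.5% BSA. Cells were harvested onto filter plates and bound radioactivity was counted by scintillation. IC50 values are means of three experiments.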

Data set [7] is described as follows: Oral bioavailability in cynomolgus monkey at 5 mg/kg. The class given is ADME, organism-based, Macaca fascicularis. The following applies: in vivo.
Data set [8] concerns the target T2, C-X-C chemokine receptor type 3. Briefly: Displacement of [125I]-ITAC from human CXCR3 expressed in human PBMC after 2 hrs in RPMI buffer by scintillation counting.
Another data set addresses Cytochrome P450 3A4 (Homo sapiens, UniProt P08684). Briefly: Inhibition of CYP3A4. The class given is ADME.
The subject of data set [9] is Blood. Briefly: Drug level in bleomycin-induced mouse blood at 1 mg/mL, sc. Format: ADME, tissue-based.
A short description of data set [10]: Oral bioavailability in rat at 2 mg/kg. Format: ADME, organism-based. The following applies: in vivo.
The nature of data set [11]: Volume of distribution at steady state in mouse at 0.5 mg/kg, iv. Format: ADME, organism-based. Details: dose 0.5 mg/kg, route intravenous. As to conditions: in vivo, read-out: Vdss.
Data set [12] can be described thus: Mean residence time in mouse at 0.5 mg/kg, iv. The class given is ADME, organism-based. Also on record: dose 0.5 mg/kg, route intravenous. The following applies: in vivo.
A short description of data set [13]: Mean residence time in rat at 0.5 mg/kg, iv. As to conditions: in vivo. The class given is ADME, organism-based. Also on record: dose 0.5 mg/kg, route intravenous.
Data set [14] in a line: Clearance in cynomolgus monkey at 1 mg/kg, iv. The class given is ADME, organism-based, Macaca fascicularis. Details: dose 1 mg/kg, route intravenous. The following applies: in vivo.
For data set [15], the target named is T4, C-X-C chemokine receptor type 3 (Rattus norvegicus, UniProt Q9JII9).
T4 sequence (Q9JII9 whole entry): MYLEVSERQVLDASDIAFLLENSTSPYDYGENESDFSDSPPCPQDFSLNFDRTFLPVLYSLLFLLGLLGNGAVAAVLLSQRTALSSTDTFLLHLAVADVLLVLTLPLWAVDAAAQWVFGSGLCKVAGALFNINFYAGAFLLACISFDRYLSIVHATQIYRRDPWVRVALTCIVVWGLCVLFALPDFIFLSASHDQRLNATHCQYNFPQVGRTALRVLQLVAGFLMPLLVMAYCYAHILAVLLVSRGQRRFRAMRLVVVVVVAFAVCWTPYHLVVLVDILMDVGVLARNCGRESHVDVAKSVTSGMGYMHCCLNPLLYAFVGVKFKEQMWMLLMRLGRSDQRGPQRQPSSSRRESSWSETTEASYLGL
Briefly: Displacement of [125I]-IP10 from rat CXCR3 expressed in human PBMC after 2 hrs in RPMI buffer by scintillation counting. In a few lines: as §1

In data set [16] the target is T2, C-X-C chemokine receptor type 3. Briefly: Displacement of [125I]-1P10 from human CXCR3 expressed in human PBMC after 2 hrs by scintillation counting in plasma. In a few lines:
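[125I]-IP10 displacement from CXCR3 on PBMC: cells co-incubated with antagonist and recombinant human [125I]-IP10 for 2 h at room temperature in EDTA-anticoagulated human plasma (from frozen stocks) in place of RPMI buffer. Filter harvest and scintillation counting; IC50 values are means of three experiments.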

The subject of the next data set is Mus musculus. Briefly: Effect on bleomycin-induced cellular recruitment in sc dosed mouse assessed as inhibition of cellular infiltration measured 6 days after bleomycin challenge. Format: functional, organism-based.
The test system of data set [17] is Blood. Nature of the data set: Drug level in bleomycin-induced mouse blood at 0.1 mg/mL, sc. Format: ADME, tissue-based.
The target of a further data set is Cytochrome P450 2D6 (Homo sapiens, UniProt P10635). Briefly: Inhibition of CYP2D6. The class given is ADME.
Chain of Cytochrome P450 2D6 (P10635 whole entry): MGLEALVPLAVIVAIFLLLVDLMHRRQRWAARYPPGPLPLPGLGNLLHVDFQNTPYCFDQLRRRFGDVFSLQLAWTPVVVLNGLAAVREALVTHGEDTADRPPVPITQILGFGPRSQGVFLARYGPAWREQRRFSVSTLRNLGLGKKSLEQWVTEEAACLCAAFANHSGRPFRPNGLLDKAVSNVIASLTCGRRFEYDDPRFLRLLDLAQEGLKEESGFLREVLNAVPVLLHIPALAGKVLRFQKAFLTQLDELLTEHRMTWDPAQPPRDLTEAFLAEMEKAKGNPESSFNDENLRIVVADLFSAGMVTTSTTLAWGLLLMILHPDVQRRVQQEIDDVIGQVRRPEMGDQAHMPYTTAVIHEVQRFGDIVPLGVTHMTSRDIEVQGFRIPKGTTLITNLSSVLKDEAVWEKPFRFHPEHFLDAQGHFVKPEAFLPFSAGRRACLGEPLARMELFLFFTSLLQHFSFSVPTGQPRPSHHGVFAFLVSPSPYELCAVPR

Residue numbers refer to the chain shown, from its start. Calls of active or inactive are those of the source. The calls are words filed in the database; no cut-off is given here.

The clearance is the rate of elimination divided by the concentration. A word on the IC50: it is the concentration that gives 50% inhibition. One may read the bioavailability as the share of a dose that reaches the circulation, judged against a reference dose that is usually intravenous. In general, MRT refers to the average time that molecules of a dose stay in the body.

Chain of Cytochrome P450 3A4 (P08684 whole entry): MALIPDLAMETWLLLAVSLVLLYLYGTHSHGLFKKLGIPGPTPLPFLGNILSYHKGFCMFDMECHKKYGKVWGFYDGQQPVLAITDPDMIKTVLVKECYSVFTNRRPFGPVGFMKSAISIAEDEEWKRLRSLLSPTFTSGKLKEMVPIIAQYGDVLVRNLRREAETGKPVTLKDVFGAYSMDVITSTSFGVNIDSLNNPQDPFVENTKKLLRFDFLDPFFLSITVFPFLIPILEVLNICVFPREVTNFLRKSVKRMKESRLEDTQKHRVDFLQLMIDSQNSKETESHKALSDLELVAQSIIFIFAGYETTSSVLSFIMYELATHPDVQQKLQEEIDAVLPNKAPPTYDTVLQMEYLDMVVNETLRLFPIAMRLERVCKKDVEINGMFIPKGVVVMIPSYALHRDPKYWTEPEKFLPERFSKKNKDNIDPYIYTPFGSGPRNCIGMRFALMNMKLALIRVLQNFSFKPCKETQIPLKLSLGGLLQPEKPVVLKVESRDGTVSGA

In the case of `CCS(=O)(=O)CCN(C(=O)Cc1ccc(F)c(C(F)(F)F)c1)[C@H](C)c1nc2ncccc2c(=O)n1-c1ccc(OCC(F)(F)F)cc1`, the result at Cytochrome P450 1A2, at Cytochrome P450 2C9, on Cytochrome P450 3A4 and at Cytochrome P450 2D6 was Active. Further, the values for the Vd in [1], in [3] and in data set [11] were 1.1 L/kg, 2.5 L/kg and 0.8 L/kg, respectively. In addition, the Drug uptake in the data set on Blood [2] stood at 18 ng/mL; in the data set on Blood [6] it was 6 ng/mL; with Blood [9] it was 11 ng/mL; in the data set with Blood [17] it was 2 ng/mL. Further, the results for the clearance in [4] and in data set [14] were 65 mL/min/kg and 14.5 mL/min/kg, respectively. Moreover, the IC50 in [5] turned out to be 1 nM; on CXC chemokine receptor 3 it was 2 nM; in data set [8], 1 nM; in data set [15], 4 nM; in [16] it was 6 nM. The bioavailability in [7] was 14%; in [10], 26%. Further, the MRT in [12] was 66 min; in data set [13] it was 39 min. For the same compound, in the data set on Mus musculus, the outcome was Active.

Values taken from ChEMBL document CHEMBL1153804, “Optimization of a series of quinazolinone-derived antagonists of CXCR3” (Bioorg Med Chem Lett, 2009).
